Source: ChEMBL document CHEMBL1649111, “Restoration of susceptibility of intracellular methicillin-resistant Staphylococcus aureus to beta-lactams: comparison of strains, cells, and antibiotics” (Antimicrob Agents Chemother, 2008)

Tests used:
THP-1 = assay: Ratio of intracellular to extracellular drug level in human THP1 cells at 250 mg/L after 24 hrs; assay type: ADME, cell-based; details: thp-1, 24 h
In short: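 THP-1 cells incubated 24 h at 250 mg/liter extracellular drug. Cell lysates assayed microbiologically with MSSA ATCC 25923; content expressed per mg total protein. Cellular/extracellular ratio calculated assuming cell volume of 5 μl per mg protein.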

[1] = Chemical stability of the compound assessed as compound remaining after 24 hrs in PBS buffer by HPLC analysis at pH 7.4; assay type: physicochemical; details: read-out: Activity
In short: (§1)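 Drug at 50 mg/liter initial concentration incubated 24 h at 37°C in buffered medium at pH 7.4 or 5.5. Remaining drug measured by HPLC signal disappearance; mobile phase 25 mM phosphate buffer pH 6.7 with acetonitrile (75:25).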

[2] = Chemical stability of the compound assessed as compound remaining after 24 hrs PBS buffer by HPLC analysis at pH 5.5; assay type: physicochemical; details: read-out: Activity; in short: as §1

| SMILES | Ratio (THP-1) | remaining at 24 h [1] [%] | remaining at 24 h [2] [%] |
| --- | --- | --- | --- |
| Cc1onc(-c2ccccc2)c1C(=O)N[C@@H]1C(=O)N2[C@@H]1SC(C)(C)[C@@H]2C(=O)O [OXACILLIN] | 0.2 | 94.2 | 91.8 |
| C[C@@H](O)[C@H]1C(=O)N2C(C(=O)O)=C(S[C@@H]3CN[C@H](C(=O)N(C)C)C3)[C@H](C)[C@H]12 [MEROPENEM] | 0.2 | 49.3 | 40.3 |
| C[C@@H](O)[C@H]1C(=O)N2C(C(=O)O)=C(SCCN=CN)C[C@H]12 [IMIPENEM ANHYDROUS] | 0.05 | 39.3 | 30.5 |
